The source of these data is ChEMBL document CHEMBL3352045, “Ionic liquid catalyzed synthesis of 2-(indole-3-yl)-thiochroman-4-ones and their novel antifungal activities” (2015).

Type in all cases: functional
One assay relates to Candida albicans. The assay can be described thus: Antifungal activity against Candida albicans after 2 to 7 days by serial plate dilution method. The method, boiled down: (§1)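 Compounds dissolved as DMSO stocks and serially diluted in RPMI 1640 buffered with MOPS, giving final concentrations of 128–0.25. Individual fungal inoculum added to each well. Incubated in triplicate at 37 °C for 2–7 days. MIC read as the lowest concentration with no visible growth. Amphotericin B and fluconazole served as positive controls.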

Another assay has as its system Nannizzia gypsea. The assay can be described thus: Antifungal activity against Microsporum gypseum after 2 to 7 days by serial plate dilution method. The method, boiled down: as §1
The next assay concerns Epidermophyton floccosum. Nature of the assay: Antifungal activity against Epidermophyton floccosum after 2 to 7 days by serial plate dilution method. The method, boiled down: as §1
The subject of another assay is Cryptococcus neoformans. The assay can be described thus: Antifungal activity against Cryptococcus neoformans after 2 to 7 days by serial plate dilution method. The method, boiled down:
as §1

The next assay concerns Mucor racemosus. The assay can be described thus: Antifungal activity against Mucor racemosus after 2 to 7 days by serial plate dilution method.

The structures appear in SMILES notation. In brackets after ≈: the same amount, converted by molar mass.

Take `O=C1CC(c2c[nH]c3ccccc23)Sc2ccc(Cl)cc21` (stereo not given): the MIC (usually the smallest concentration in the dilution series that meets the test's criterion for growth inhibition) with Candida albicans stood at 64 µg/mL (≈ 204 µM); against Nannizzia gypsea, 64 µg/mL (≈ 204 µM); against Epidermophyton floccosum, 32 µg/mL (≈ 102 µM); in the assay on Cryptococcus neoformans, 32 µg/mL (≈ 102 µM); against Mucor racemosus, 64 µg/mL (≈ 204 µM).

Turning to `O=C1CC(c2c[nH]c3ccc(Cl)cc23)Sc2c(F)cccc21` (stereo not given), the MIC in the assay with Candida albicans came to 32 µg/mL (≈ 96.4 µM); with Nannizzia gypsea, 8 µg/mL (≈ 24.1 µM); against Epidermophyton floccosum it was 4 µg/mL (≈ 12.1 µM); in the assay on Cryptococcus neoformans, 4 µg/mL (≈ 12.1 µM); in the assay with Mucor racemosus, 8 µg/mL (≈ 24.1 µM).

As for `C[C@@H]1[C@H](O)[C@@H](C)/C=C/C=C/C=C/C=C/C=C/C=C/C=C/[C@H](O[C@@H]2O[C@H](C)[C@@H](O)[C@H](N)[C@@H]2O)C[C@@H]2O[C@](O)(C[C@@H](O)C[C@@H](O)[C@H](O)CC[C@@H](O)C[C@@H](O)CC(=O)O[C@H]1C)C[C@H](O)[C@H]2C(=O)O` [AMPHOTERICIN B], the minimal inhibitory concentration (MIC) against Candida albicans turned out to be 2 µg/mL (≈ 2.16 µM); in the assay with Nannizzia gypsea, 2 µg/mL (≈ 2.16 µM); in the assay with Epidermophyton floccosum, 2 µg/mL (≈ 2.16 µM); against Cryptococcus neoformans it was 4 µg/mL (≈ 4.33 µM); with Mucor racemosus it was 4 µg/mL (≈ 4.33 µM).

In the case of `Cc1cccc2c1SC(c1cn(C)c3ccccc13)CC2=O` (stereo not given), the minimum inhibitory concentration (MIC) against Candida albicans came to 128 µg/mL (≈ 416 µM); against Nannizzia gypsea, 32 µg/mL (≈ 104 µM); against Epidermophyton floccosum, 64 µg/mL (≈ 208 µM); against Cryptococcus neoformans it was 32 µg/mL (≈ 104 µM); in the assay with Mucor racemosus, 64 µg/mL (≈ 208 µM).

For the molecule `Cc1ccc2c(c1)C(=O)CC(c1c[nH]c3ccccc13)S2` (stereo not given), the MIC was 128 µg/mL (≈ 436 µM) against Candida albicans; over 128 µg/mL in the assay with Nannizzia gypsea; over 128 µg/mL in the assay with Epidermophyton floccosum; 32 µg/mL (≈ 109 µM) in the assay on Cryptococcus neoformans; 128 µg/mL (≈ 436 µM) in the assay with Mucor racemosus.

With `Cc1cc2c(cc1F)SC(c1c[nH]c3ccccc13)CC2=O` (stereo not given), the MIC in the assay on Candida albicans is over 128 µg/mL; against Nannizzia gypsea it was 64 µg/mL (≈ 206 µM); against Epidermophyton floccosum, 64 µg/mL (≈ 206 µM); with Cryptococcus neoformans, 64 µg/mL (≈ 206 µM); against Mucor racemosus, 128 µg/mL (≈ 411 µM).

Turning to `Cc1cc(C)c2c(c1)C(=O)CC(c1c[nH]c3ccccc13)S2` (stereo not given), the MIC in the assay with Candida albicans turned out to be 64 µg/mL (≈ 208 µM); in the assay on Nannizzia gypsea it was 64 µg/mL (≈ 208 µM); in the assay with Epidermophyton floccosum, 128 µg/mL (≈ 416 µM); against Cryptococcus neoformans it was 32 µg/mL (≈ 104 µM); in the assay on Mucor racemosus it was 128 µg/mL (≈ 416 µM).

As to `OC(Cn1cncn1)(Cn1cncn1)c1ccc(F)cc1F` [FLUCONAZOLE], the MIC in the assay on Candida albicans is 32 µg/mL (≈ 104 µM); against Nannizzia gypsea it was 64 µg/mL (≈ 209 µM); against Epidermophyton floccosum it was 32 µg/mL (≈ 104 µM); with Cryptococcus neoformans, 8 µg/mL (≈ 26.1 µM); against Mucor racemosus it was 32 µg/mL (≈ 104 µM).

As to `Cn1cc(C2CC(=O)c3cc(Cl)ccc3S2)c2ccccc21` (stereo not given), the MIC came out at 64 µg/mL (≈ 195 µM) against Candida albicans; 128 µg/mL (≈ 390 µM) with Nannizzia gypsea; 128 µg/mL (≈ 390 µM) in the assay with Epidermophyton floccosum; 128 µg/mL (≈ 390 µM) against Cryptococcus neoformans; 32 µg/mL (≈ 97.6 µM) with Mucor racemosus.

As to `O=C1CC(c2c[nH]c3ccccc23)Sc2ccc(F)cc21` (stereo not given), the MIC against Candida albicans worked out at 128 µg/mL (≈ 430 µM); in the assay with Nannizzia gypsea it was 32 µg/mL (≈ 108 µM); with Epidermophyton floccosum, 32 µg/mL (≈ 108 µM); against Cryptococcus neoformans, 64 µg/mL (≈ 215 µM); in the assay on Mucor racemosus it was 32 µg/mL (≈ 108 µM).

With `O=C1CC(c2c[nH]c3ccc(O)cc23)Sc2c(F)cccc21` (stereo not given), the MIC against Candida albicans came out at 16 µg/mL (≈ 51.1 µM); against Nannizzia gypsea it was 16 µg/mL (≈ 51.1 µM); in the assay on Epidermophyton floccosum, 4 µg/mL (≈ 12.8 µM); in the assay with Cryptococcus neoformans it was 8 µg/mL (≈ 25.5 µM); in the assay with Mucor racemosus, 16 µg/mL (≈ 51.1 µM).

In the case of `O=C1CC(c2c[nH]c3ccccc23)Sc2c(F)cccc21` (stereo not given), the minimum inhibitory concentration (MIC) amounted to 32 µg/mL (≈ 108 µM) against Candida albicans; 8 µg/mL (≈ 26.9 µM) in the assay on Nannizzia gypsea; 8 µg/mL (≈ 26.9 µM) in the assay on Epidermophyton floccosum; 16 µg/mL (≈ 53.8 µM) in the assay on Cryptococcus neoformans; 32 µg/mL (≈ 108 µM) in the assay on Mucor racemosus.

`Cc1cc(C)c2c(c1)C(=O)CC(c1c[nH]c3ccc(Cl)cc13)S2` (stereo not given): the minimal inhibitory concentration (MIC) against Candida albicans came to 32 µg/mL (≈ 93.6 µM); with Nannizzia gypsea, 16 µg/mL (≈ 46.8 µM); in the assay on Epidermophyton floccosum, 16 µg/mL (≈ 46.8 µM); in the assay on Cryptococcus neoformans, 16 µg/mL (≈ 46.8 µM); in the assay on Mucor racemosus, 32 µg/mL (≈ 93.6 µM).

As for `Cc1cc(C)c2c(c1)C(=O)CC(c1c[nH]c3ccc(O)cc13)S2` (stereo not given), the minimum inhibitory concentration (MIC) with Candida albicans is 64 µg/mL (≈ 198 µM); with Nannizzia gypsea it was 16 µg/mL (≈ 49.5 µM); against Epidermophyton floccosum, 16 µg/mL (≈ 49.5 µM); in the assay with Cryptococcus neoformans, 16 µg/mL (≈ 49.5 µM); with Mucor racemosus, 32 µg/mL (≈ 98.9 µM).

`Cc1cccc2c1SC(c1c[nH]c3ccccc13)CC2=O` (stereo not given): the minimal inhibitory concentration (MIC) in the assay on Candida albicans was determined as 64 µg/mL (≈ 218 µM); against Nannizzia gypsea, 64 µg/mL (≈ 218 µM); against Epidermophyton floccosum it was 128 µg/mL (≈ 436 µM); in the assay on Cryptococcus neoformans it was 64 µg/mL (≈ 218 µM); in the assay on Mucor racemosus, 64 µg/mL (≈ 218 µM).

As to `O=C1CC(c2c[nH]c3ccc(Cl)cc23)Sc2ccc(Cl)cc21` (stereo not given), the MIC in the assay with Candida albicans turned out to be 64 µg/mL (≈ 184 µM); in the assay on Nannizzia gypsea it was 16 µg/mL (≈ 45.9 µM); with Epidermophyton floccosum it was 8 µg/mL (≈ 23 µM); against Cryptococcus neoformans it was 4 µg/mL (≈ 11.5 µM); in the assay with Mucor racemosus, 8 µg/mL (≈ 23 µM).

For `Cn1cc(C2CC(=O)c3cccc(Cl)c3S2)c2ccccc21` (stereo not given), the minimal inhibitory concentration (MIC) was 32 µg/mL (≈ 97.6 µM) with Candida albicans; 32 µg/mL (≈ 97.6 µM) against Nannizzia gypsea; 32 µg/mL (≈ 97.6 µM) against Epidermophyton floccosum; 64 µg/mL (≈ 195 µM) against Cryptococcus neoformans; 32 µg/mL (≈ 97.6 µM) with Mucor racemosus.
